{"source": "ChEMBL document CHEMBL1156133", "about": "“Losartan-antioxidant hybrids: novel molecules for the prevention of hypertension-induced cardiovascular damage” (J Med Chem, 2009)", "key": {"Rattus norvegicus [1]": {"system": "Rattus norvegicus", "test": "Antihypertensive activity in Wistar rat assessed as change in blood Na+ level at 10 mg/kg/day, po measured after 8 weeks in presence of losartan", "assay_type": "functional"}, "Rattus norvegicus [2]": {"system": "Rattus norvegicus", "test": "Antihypertensive activity in Wistar rat assessed as decrease in L-NAME-induced collagen 1 level in vessel walls at 10 mg/kg/day, po for 4 weeks in presence of losartan", "assay_type": "functional, organism-based", "method_in_brief": "(§1)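 Male Wistar rats on L-NAME in drinking water (20 mg/kg/day) for 8 weeks, treatments in drinking water for the last 4 weeks. Thoracic aorta lysates run on SDS-PAGE and Western blotted for collagen type I, fibronectin or HNE-lysine, with β-tubulin as loading control; ECL detection, densitometry. Expressed as percent of basal; mean ± SEM of 10 experiments.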"}, "Rattus norvegicus [3]": {"system": "Rattus norvegicus", "test": "Antihypertensive activity in Wistar rat assessed as change in blood AST level at 10 mg/kg/day, po measured after 8 weeks in presence of losartan", "assay_type": "functional"}, "Rattus norvegicus [4]": {"system": "Rattus norvegicus", "test": "Antihypertensive activity in Wistar rat assessed as change in blood ALT level at 10 mg/kg/day, po measured after 8 weeks in presence of losartan", "assay_type": "functional"}, "Rattus norvegicus [5]": {"system": "Rattus norvegicus", "test": "Antihypertensive activity in Wistar rat assessed as change in blood urea level at 10 mg/kg/day, po measured after 8 weeks", "assay_type": "functional", "method_in_brief": "(§2)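 Two-month-old male Wistar rats given L-NAME in drinking water (20 mg/kg/day) for 8 weeks; from week 4, test treatments also in drinking water daily (12.00-18.00 h). Sacrificed under halothane anesthesia at 8 weeks; serum biochemical parameters measured by automatic analyzer. Mean ± SEM of 10 rats; nonparametric statistics.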"}, "Rattus norvegicus [6]": {"system": "Rattus norvegicus", "test": "Antihypertensive activity in Wistar rat assessed as change in blood LDH level at 10 mg/kg/day, po measured after 8 weeks in presence of losartan", "assay_type": "functional"}, "Rattus norvegicus [7]": {"system": "Rattus norvegicus", "test": "Antihypertensive activity in Wistar rat assessed as decrease in L-NAME-induced HNE-lysine accumulation in vessel walls at 10 mg/kg/day, po for 4 weeks in presence of losartan", "assay_type": "functional, organism-based", "method_in_brief": "as §1"}, "Rattus norvegicus [8]": {"system": "Rattus norvegicus", "test": "Antihypertensive activity in Wistar rat assessed as change in blood creatinine level at 10 mg/kg/day, po measured after 8 weeks", "assay_type": "functional", "method_in_brief": "as §2"}, "Rattus norvegicus [9]": {"system": "Rattus norvegicus", "test": "Antihypertensive activity in Wistar rat assessed as change in blood protein level at 10 mg/kg/day, po measured after 8 weeks", "assay_type": "functional", "method_in_brief": "as §2"}, "Rattus norvegicus [10]": {"system": "Rattus norvegicus", "test": "Antihypertensive activity in Wistar rat assessed as change in blood cholesterol level at 10 mg/kg/day, po measured after 8 weeks in presence of losartan", "assay_type": "functional"}, "Rattus norvegicus [11]": {"system": "Rattus norvegicus", "test": "Antihypertensive activity in Wistar rat assessed as change in blood triglyceride level at 10 mg/kg/day, po measured after 8 weeks", "assay_type": "functional", "method_in_brief": "as §2"}, "Rattus norvegicus [12]": {"system": "Rattus norvegicus", "test": "Antihypertensive activity in Wistar rat assessed as change in blood urea level at 10 mg/kg/day, po measured after 8 weeks in presence of losartan", "assay_type": "functional", "method_in_brief": "as §2"}, "Rattus norvegicus [13]": {"system": "Rattus norvegicus", "test": "Antihypertensive activity in Wistar rat assessed as change in blood creatinine level at 10 mg/kg/day, po measured after 8 weeks in presence of losartan", "assay_type": "functional", "method_in_brief": "as §2"}, "Rattus norvegicus [14]": {"system": "Rattus norvegicus", "test": "Antihypertensive activity in Wistar rat assessed as change in blood AST level at 10 mg/kg/day, po measured after 8 weeks", "assay_type": "functional"}, "Rattus norvegicus [15]": {"system": "Rattus norvegicus", "test": "Antihypertensive activity in Wistar rat assessed as change in blood calcium level at 10 mg/kg/day, po measured after 8 weeks", "assay_type": "functional"}, "Rattus norvegicus [16]": {"system": "Rattus norvegicus", "test": "Antihypertensive activity in Wistar rat assessed as change in blood […] level at 10 mg/kg/day, po measured after 8 weeks in presence of losartan", "assay_type": "functional"}, "Rattus norvegicus [17]": {"system": "Rattus norvegicus", "test": "Antihypertensive activity in Wistar rat assessed as change in blood cholesterol level at 10 mg/kg/day, po measured after 8 weeks", "assay_type": "functional"}, "Rattus norvegicus [18]": {"system": "Rattus norvegicus", "test": "Antihypertensive activity in Wistar rat assessed as decrease in L-NAME-induced fibronectin content in vessel walls at 10 mg/kg/day, po for 4 weeks in presence of losartan", "assay_type": "functional, organism-based", "method_in_brief": "as §1"}, "Rattus norvegicus [19]": {"system": "Rattus norvegicus", "test": "Antihypertensive activity in Wistar rat assessed as change in blood protein level at 10 mg/kg/day, po measured after 8 weeks in presence of losartan", "assay_type": "functional", "method_in_brief": "as §2"}, "Rattus norvegicus [20]": {"system": "Rattus norvegicus", "test": "Antihypertensive activity in Wistar rat assessed as change in blood LDH level at 10 mg/kg/day, po measured after 8 weeks", "assay_type": "functional"}, "Rattus norvegicus [21]": {"system": "Rattus norvegicus", "test": "Antihypertensive activity in Wistar rat assessed as change in blood ALT level at 10 mg/kg/day, po measured after 8 weeks", "assay_type": "functional"}, "Rattus norvegicus [22]": {"system": "Rattus norvegicus", "test": "Antihypertensive activity in Wistar rat assessed as change in blood calcium level at 10 mg/kg/day, po measured after 8 weeks in presence of losartan", "assay_type": "functional"}, "Rattus norvegicus [23]": {"system": "Rattus norvegicus", "test": "Antihypertensive activity in Wistar rat assessed as change in blood glucose level at 10 mg/kg/day, po measured after 8 weeks", "assay_type": "functional", "method_in_brief": "as §2"}, "Rattus norvegicus [24]": {"system": "Rattus norvegicus", "test": "Antihypertensive activity in Wistar rat assessed as change in blood […] level at 10 mg/kg/day, po measured after 8 weeks", "assay_type": "functional"}, "Rattus norvegicus [25]": {"system": "Rattus norvegicus", "test": "Antihypertensive activity in Wistar rat assessed as change in blood glucose level at 10 mg/kg/day, po measured after 8 weeks in presence of losartan", "assay_type": "functional", "method_in_brief": "as §2"}, "Rattus norvegicus [26]": {"system": "Rattus norvegicus", "test": "Plasma concentration in po dosed Wistar rat assessed as EXP-3174 level after 4 weeks in presence of losartan", "assay_type": "ADME, organism-based", "settings": "in vivo, 672 h", "method_in_brief": "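Separate groups of Wistar rats dosed in drinking water for 4 weeks (n = 4-6 per group), then sacrificed and plasma analyzed by HPLC-MS/MS (triple quadrupole, electrospray), isocratic MeOH/water with 0.1% formic acid, 40 °C. Two plasma samples per animal; mean ± SEM.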"}, "Rattus norvegicus [27]": {"system": "Rattus norvegicus", "test": "Antihypertensive activity in Wistar rat assessed as change in blood triglyceride level at 10 mg/kg/day, po measured after 8 weeks in presence of losartan", "assay_type": "functional", "method_in_brief": "as §2"}, "Rattus norvegicus [28]": {"system": "Rattus norvegicus", "test": "Antihypertensive activity in Wistar rat assessed as change in blood Na+ level at 10 mg/kg/day, po measured after 8 weeks", "assay_type": "functional"}}, "note": "The source made the active and inactive calls. No cut-off for these calls is given here."}
{"smiles": "O=C(O)CCc1ccc(O)c(O)c1", "note": "[DIHYDROCAFFEIC ACID]", "values": [{"measurement": "Activity", "setting": "Rattus norvegicus [1]", "value": 148, "unit": "mmol/L"}, {"measurement": "Activity", "setting": "Rattus norvegicus [2]", "value": "Active"}, {"measurement": "Activity", "setting": "Rattus norvegicus [3]", "value": 93, "unit": "IU/L"}, {"measurement": "Activity", "setting": "Rattus norvegicus [4]", "value": 22, "unit": "IU/L"}, {"measurement": "Activity", "setting": "Rattus norvegicus [5]", "value": 27, "unit": "mg/dL"}, {"measurement": "Activity", "setting": "Rattus norvegicus [6]", "value": 610, "unit": "IU/L"}, {"measurement": "Activity", "setting": "Rattus norvegicus [7]", "value": "Active"}, {"measurement": "Activity", "setting": "Rattus norvegicus [8]", "value": 0.47, "unit": "mg/dL"}, {"measurement": "Activity", "setting": "Rattus norvegicus [9]", "value": 5.2, "unit": "g/dL"}, {"measurement": "Activity", "setting": "Rattus norvegicus [10]", "value": 54, "unit": "mg/dL"}, {"measurement": "Activity", "setting": "Rattus norvegicus [11]", "value": 70, "unit": "mg/dL"}, {"measurement": "Activity", "setting": "Rattus norvegicus [12]", "value": 24, "unit": "mg/dL"}, {"measurement": "Activity", "setting": "Rattus norvegicus [13]", "value": 0.44, "unit": "mg/dL"}, {"measurement": "Activity", "setting": "Rattus norvegicus [14]", "value": 77, "unit": "IU/L"}, {"measurement": "Activity", "setting": "Rattus norvegicus [15]", "value": 8.8, "unit": "mg/dL"}, {"measurement": "Activity", "setting": "Rattus norvegicus [16]", "value": 4.2, "unit": "mmol/L"}, {"measurement": "Activity", "setting": "Rattus norvegicus [17]", "value": 58, "unit": "mg/dL"}, {"measurement": "Activity", "setting": "Rattus norvegicus [18]", "value": "Active"}, {"measurement": "Activity", "setting": "Rattus norvegicus [19]", "value": 4, "unit": "g/dL"}, {"measurement": "Activity", "setting": "Rattus norvegicus [20]", "value": 591, "unit": "IU/L"}, {"measurement": "Activity", "setting": "Rattus norvegicus [21]", "value": 24, "unit": "IU/L"}, {"measurement": "Activity", "setting": "Rattus norvegicus [22]", "value": 8.5, "unit": "mg/dL"}, {"measurement": "Activity", "setting": "Rattus norvegicus [23]", "value": 170, "unit": "mg/dL"}, {"measurement": "Activity", "setting": "Rattus norvegicus [24]", "value": 4.1, "unit": "mmol/L"}, {"measurement": "Activity", "setting": "Rattus norvegicus [25]", "value": 168, "unit": "mg/dL"}, {"measurement": "concentration", "setting": "Rattus norvegicus [26]", "value": 19.4, "unit": "nM"}, {"measurement": "Activity", "setting": "Rattus norvegicus [27]", "value": 69, "unit": "mg/dL"}, {"measurement": "Activity", "setting": "Rattus norvegicus [28]", "value": 148, "unit": "mmol/L"}]}
